# Most compounds without a hit are left out; they make up all but 0.95% or so of the library.
# SUMO HTRF inh: inhibitors of human SUMOylation (UBC9) | P63279 | HTRF SUMOylation assay, SAE1/SAE2 + UBC9, in vitro | inhibition, % at 35 µM | 0.36% of 290,000 active | AID 2006; in the data active = inhibition above about 50%, passing the limit was not always enough
# HKDC1 inh: blocks human hexokinase HKDC1 activity. Q2TB90. recombinant HKDC1, G6PDH/diaphorase resazurin coupled fluorescence. inhibition, % at 20 µM. 0.16% of 340,000 active. AID 493160;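 active = inhibition above about 35% when tested at 20 µM, limit read from the data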;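 also: plate controls were DMSO wells with enzyme for no effect and DMSO wells lacking enzyme for full effect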
#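 System: Recombinant HKDC1 hexokinase | Amount: HKDC1 at 5 µg/mL | Reagent: Glucose with 1 mM ATP | Doses: Single 20 µM dose | Incubation: Reaction time 90 min, room temperature, protected from light | Signal: Coupled resazurin fluorescence, excitation 525 nm, emission 613 nm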
# Diaph inh CS: diaphorase inhibition or chemical oxidation counter-screen. 0.69% of 190,000 active. inhibition, % at 20 µM. AID 1217. diaphorase resazurin-to-resorufin fluorescence, NADH, 16 min; bacterial (C. kluyveri) enzyme, not human;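 active = primary screen inhibition at 20 µM above a set limit, cut at about 50% in these data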;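 also: plate controls were DMSO with full reaction for no effect and wells lacking NADH for full effect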
#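 material = Clostridium kluyveri diaphorase enzyme | amount = 0.14 U/mL diaphorase, enzyme working solution | schedule = incubation 16 min, room temperature | detection = fluorescence of resorufin formed from resazurin, Ex 544/Em 590 nm | benchmarks = positive control minus NADH, DMSO neutral control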
# G6PDH counter: counter-screen for G6PDH assay hits: L. mesenteroides G6PDH inhibition; Purified L. mesenteroides G6PDH, diaphorase/resazurin coupled fluorescence, 45 min; inhibition, % at 5 µM; 0.12% of 200,000 active; in the data active = inhibition above about 50%
# p97 ATPase inh: inhibitors of human p97 ATPase | recombinant p97 ATPase, Kinase-Glo ATP luminescence, 3 h | inhibition, % at 8 µM | 0.42% of 220,000 active; in the data active = inhibition above about 15%;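 also: 0% = DMSO vehicle and 100% = wells lacking enzyme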
# Target sequence (P55072 whole entry, looked up): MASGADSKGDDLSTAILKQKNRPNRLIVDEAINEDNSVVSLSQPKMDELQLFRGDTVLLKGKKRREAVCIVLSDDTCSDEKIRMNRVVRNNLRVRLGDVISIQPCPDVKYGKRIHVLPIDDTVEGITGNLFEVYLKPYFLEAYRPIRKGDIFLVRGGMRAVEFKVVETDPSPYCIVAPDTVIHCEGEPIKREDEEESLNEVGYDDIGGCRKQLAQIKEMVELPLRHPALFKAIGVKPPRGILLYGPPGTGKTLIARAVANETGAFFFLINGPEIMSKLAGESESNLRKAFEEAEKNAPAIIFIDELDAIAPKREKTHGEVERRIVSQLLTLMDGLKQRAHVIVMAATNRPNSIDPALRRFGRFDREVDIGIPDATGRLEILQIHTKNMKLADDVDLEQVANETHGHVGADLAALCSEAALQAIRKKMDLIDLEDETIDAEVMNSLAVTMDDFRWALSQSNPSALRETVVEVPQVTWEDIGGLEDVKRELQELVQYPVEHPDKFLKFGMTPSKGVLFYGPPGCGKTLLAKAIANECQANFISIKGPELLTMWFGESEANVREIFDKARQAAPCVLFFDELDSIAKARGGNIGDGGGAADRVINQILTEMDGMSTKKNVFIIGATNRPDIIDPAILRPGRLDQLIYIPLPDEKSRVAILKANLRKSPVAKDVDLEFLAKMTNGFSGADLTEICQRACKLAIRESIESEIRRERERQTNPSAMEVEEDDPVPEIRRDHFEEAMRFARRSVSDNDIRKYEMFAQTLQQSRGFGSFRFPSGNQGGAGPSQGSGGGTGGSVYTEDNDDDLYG
# * marks the source's active call; other numbers are inactive results; ? = inconclusive; . = no result shown.
SMILES,SUMO HTRF inh,HKDC1 inh,Diaph inh CS,G6PDH counter,p97 ATPase inh
O=C1/C(=C/c2ccco2)CCc2ccccc21,20,7,24,18,1
O=c1cc2[nH]c3ccccc3c(=O)n2nc1-c1ccccc1,?,21,66*,7,-2
CC(C)n1c2ccccc2c2nnc(SCC(=O)OCN3C(=O)c4ccccc4C3=O)nc21,21,17,57*,-5,9
O=C(OCC(=O)N1CCCc2ccccc21)c1ccc(S(=O)(=O)C(F)F)cc1,.,-2,.,.,.
Clc1ccc(-c2c[nH]c3ccccc23)nn1,11,-4,63*,2,2
Nc1ccc(O)c(-c2nc3ccccc3s2)c1,24,-1,20,18,-4
CCOc1cc(/C=N/N=C(\N)c2nonc2N)cc(Br)c1OCc1cccc2ccccc12,56*,-3,2,6,-6
CC(NC(=O)C(C)N1CCN(Cc2ccccc2)CC1)c1ccc(F)cc1 (centres undefined),11,-2,.,.,.
CCOC(=O)c1cc(C)[nH]c(=S)c1C#N,-14,9,52*,-5,-1
CCn1c(C)c(C(C)=O)c(N2CCN(c3ccc(F)cc3)CC2)nc1=S,8,-3,27,11,-6
CCOC(=O)c1ccc(COC(=O)c2ccc3c(c2)-c2ccccc2C3=O)cc1,-3,1,19,-5,2
Cc1nn(CCC(=O)NNC(=S)Nc2ccc([N+](=O)[O-])cc2)c(C)c1[N+](=O)[O-],12,-4,86*,2,3
Cc1ccc(/C=N/Nc2nc(N3CCOCC3)nc(N3CCOCC3)n2)o1,1,-6,0,0,0
N#CC1=C(N)NC(SCC(=O)c2ccc(Cl)cc2)=C(C#N)C12CCCC2,-4,2,17,5,-5
CCOc1cc2c(cc1/C=C/C(=O)O)OC(C)C2 (centres undefined),47,0,.,.,6
Cc1ccccc1NNC(=O)C(=O)NNc1ccccc1C,-16,-6,.,.,-4
CC(=O)Nc1ccc2c(c1)OCO2,-5,-2,1,1,7
O=C(Nc1ccccc1)c1sccc1Oc1ccc([N+](=O)[O-])cc1F,-25,6,5,-3,10
CCN(CC)CCCNc1ccc2ncn3c4ccc(O)cc4c(=O)c1c23,.,29,.,.,.
O=C(NC1CCS(=O)(=O)C1)/C(=C/c1ccco1)NC(=O)c1ccccc1 (centres undefined),3,-8,55*,2,5
N#Cc1c(-c2ccccc2)c(-c2ccccc2)nn(CC(=O)NNC(=O)Nc2ccccc2)c1=O,11,3,17,7,11
COC1=C(N)C(=O)c2nc(-c3nc(C(=O)O)c(C)c(-c4ccc(OC)c(OC)c4O)c3N)ccc2C1=O,-3,4,68*,56*,4
COc1ccc2c(c1)c(C(=O)CN1CCOCC1)c(C)n2C,14,7,7,14,-4
CCn1c(C)nc2cc(C(=O)N/N=C/c3cccc(O)c3O)ccc21,30,-1,72*,49,9
N#Cc1ccccc1S(=O)(=O)N1CCN(C(=O)c2cc3c(s2)CCC3)CC1,.,0,.,.,.
SMILES,SUMO HTRF inh,HKDC1 inh,Diaph inh CS,G6PDH counter,p97 ATPase inh
CSc1ccc(C=NNc2ccc(S(=O)(=O)Nc3ccccc3C(=O)O)cc2[N+](=O)[O-])cc1,.,11,.,.,.
Cc1ccc(/C=N/NC(=O)c2cccc(S(=O)(=O)Nc3cccc(Cl)c3)c2)o1,61*,-13,-1,6,-4
CC(C)=CCc1c(O)ccc2c1OC(c1ccc(O)c(O)c1)CC2=O (centres undefined),3,4,62*,28,13
S=c1nc2ccccc2c2nc(-c3ccccc3)[nH]n12,-23,-21,77*,6,6
CSc1nnc(-c2ccco2)c(-c2ccco2)n1,.,15,61*,27,11
COC(=O)c1cc2n3ccccc3c(C)c(-c3ccccc3)c-2c1C(=O)OC,16,1,57*,-4,2
N#Cc1ccc(CN2CCN(C(=O)CNS(=O)(=O)c3ccc4c(c3)OCCCO4)CC2)cc1,.,-2,.,.,.
CCOc1ccc(N2C(=O)CC(NC3CCCCNC3=O)C2=O)cc1 (centres undefined),-1,-3,6,0,4
Nc1c(C(=O)NCc2ccco2)sc2nc3c(cc12)C(=O)CCC3,28,15,53*,-41,3
CCOc1ccc(OCC)c(NC(=O)C2CCN(c3cnccn3)CC2)c1,9,-4,.,.,.
COc1ccccc1-c1nnc2n1N=C(c1ccc(O)c(O)c1)CS2,-3,-1,51*,32,7
O=C(O)CC/C(=N/Nc1ncc(C(F)(F)F)cc1Cl)C(=O)O,-7,-10,53*,10,-1
O=C(O)CC/C(=N\NC(=O)c1ccncc1)c1ccccc1,-9,-7,.,.,.
Cc1ccc(S(=O)(=O)C(C#N)c2nc3ccccc3nc2N2CCC(C)CC2)cc1 (centres undefined),81*,-6,25,13,4
CCN(CC)C(=O)c1ccccc1NS(C)(=O)=O,-5,-6,74*,-4,3
COc1ccc2ccccc2c1C1CC(=O)N2CN(C)CSC2=C1C#N (centres undefined),20,10,52*,21,3
O=C1NC(=S)S/C1=C\c1ccc(SCc2ccco2)o1,63*,51*,81*,13,53*
Cc1ccc2[nH]c3c(c2c1)CCCC3NCCO (centres undefined),-4,-1,.,.,.
Cc1[nH][nH]c(=O)c1C(c1ccc(-c2ccc(Cl)cc2Cl)o1)c1c(C)[nH][nH]c1=O,91*,.,38,32,20*
O=C(Nc1ccccc1-c1nc2ccccc2s1)c1cccnc1Cl,58*,4,3,1,1
O=C(/C=C/c1ccco1)NC(=S)Nc1ccc(C(=O)O)cc1,45,9,.,.,.
O=C(Nc1ncccn1)c1cc([N+](=O)[O-])cc([N+](=O)[O-])c1,-3,-2,1,-11,-4
Cn1cccc1/C=N/NC(=O)c1sc2cc(Cl)ccc2c1Cl,56*,.,7,-20,6
Cc1ccc(S(=O)(=O)c2cc(Nc3ccccc3)ccc2O)cc1,.,5,.,.,.
CCOc1cc(/C=C2\C(=O)NN(c3ccccc3)C2=O)cc([N+](=O)[O-])c1O,-3,7,53*,6,5
COC(=O)COc1ccc(C(c2c(C)[nH][nH]c2=O)c2c(C)[nH][nH]c2=O)cc1,10,7,.,.,.
CCC1=NN2C(=N)/C(=C\c3ccc(SCc4ccco4)o3)C(=O)N=C2S1,38,14,56*,1,5
CN(C1=C(NC(=O)c2ccccc2)C(=O)c2ccccc2C1=O)C1CCS(=O)(=O)C1 (centres undefined),41,.,59*,34,1
